Measurements: ChEMBL document CHEMBL4033800, “Further Developments of the Phenyl-Pyrrolyl Pentane Series of Nonsteroidal Vitamin D Receptor Modulators as Anticancer Agents” (J Med Chem, 2018)
Active and inactive are the calls of the source. The rule behind the calls is not given here.

Legend:
[1] = system: MCF7; assay: Induction of apoptosis in human MCF7 cells assessed as necrotic cells at 1 uM after 24 hrs by Annexin V-FITC/propidium iodide-staining based flow cytometry (reference value: 0.031%); type: functional
[2] = system: MCF7; assay: Induction of apoptosis in human MCF7 cells assessed as late apoptotic cells at 1 uM after 24 hrs by Annexin V-FITC/propidium iodide-staining based flow cytometry (reference value: 0.062%); type: functional
[3] = system: MCF7; assay: Induction of apoptosis in human MCF7 cells assessed as early apoptotic cells at 1 uM after 24 hrs by Annexin V-FITC/propidium iodide-staining based flow cytometry (reference value: 1.74%); type: functional
[4] = system: MCF7; assay: Induction of apoptosis in human MCF7 cells assessed as viable cells at 1 uM after 24 hrs by Annexin V-FITC/propidium iodide-staining based flow cytometry (reference value: 98.2%); type: functional; details: MCF7, 24 h, read-out: Activity
[5] = system: MCF7; assay: Induction of cell cycle arrest in human MCF7 cells assessed as accumulation at G2/M phase at 1 uM after 24 hrs by propidium iodide-staining based flow cytometry (reference value: 12.41%); type: functional
[6] = system: MCF7; assay: Induction of cell cycle arrest in human MCF7 cells assessed as accumulation at G0/G1 phase at 1 uM after 24 hrs by propidium iodide-staining based flow cytometry (reference value: 56.03%); type: functional
[7] = system: MCF7; assay: Induction of cell cycle arrest in human MCF7 cells assessed as accumulation at S phase at 1 uM after 24 hrs by propidium iodide-staining based flow cytometry (reference value: 31.55%); type: functional
[8] = biological target: T1, Vitamin D3 receptor (Homo sapiens, UniProt P11473); assay: Displacement of fluormone VDR red from human full length VDR after 4 hrs by fluorescence polarization assay
T1 sequence (P11473 whole entry): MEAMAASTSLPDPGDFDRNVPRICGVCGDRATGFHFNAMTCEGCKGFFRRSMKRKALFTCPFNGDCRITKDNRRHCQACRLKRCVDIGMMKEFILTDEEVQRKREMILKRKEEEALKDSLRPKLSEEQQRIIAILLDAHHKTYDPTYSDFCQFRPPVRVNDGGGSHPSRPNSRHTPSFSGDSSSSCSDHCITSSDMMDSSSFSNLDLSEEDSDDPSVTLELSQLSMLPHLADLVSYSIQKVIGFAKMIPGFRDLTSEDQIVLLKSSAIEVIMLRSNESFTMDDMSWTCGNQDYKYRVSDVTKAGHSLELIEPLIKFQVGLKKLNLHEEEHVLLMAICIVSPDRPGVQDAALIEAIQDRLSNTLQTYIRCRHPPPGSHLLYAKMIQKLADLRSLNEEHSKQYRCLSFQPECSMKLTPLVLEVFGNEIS

[9] = system: HepG2; assay: Antiproliferative activity against human HepG2 cells after 48 hrs by MTT assay; type: functional, cell-based; details: HepG2, 48 h
[10] = system: L02; assay: Antiproliferative activity against human L02 cells after 48 hrs by MTT assay; type: cell-based; details: L02, 48 h
[11] = system: MCF7; assay: Antiproliferative activity against human MCF7 cells after 48 hrs by MTT assay; type: functional, cell-based; details: MCF7, 48 h
[12] = system: PC-3; assay: Antiproliferative activity against human PC3 cells after 48 hrs by MTT assay; type: functional, cell-based; details: PC-3, 48 h
[13] = system: Caco-2; assay: Antiproliferative activity against human Caco2 cells after 48 hrs by MTT assay; type: functional, cell-based; details: Caco-2, 48 h
[14] = Bioavailability in Sprague-Dawley rat at 20 mg/kg, ip measured up to 48 hrs after administration by HPLC analysis; type: ADME, organism-based; details: in vivo
Procedure, shortened: (§1)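 Male Sprague-Dawley rats (180−220 g), 4 per group, dosed at 5 mg/kg i.v., 20 mg/kg i.p. or 20 mg/kg p.o. Parameters given as mean ± SD (n = 4).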

[15] = AUC in Sprague-Dawley rat at 20 mg/kg, ip measured up to 48 hrs post administration by HPLC analysis; type: ADME, organism-based; set-up: time < 48 hr, dose 20 mg/kg, route intraperitoneal; details: in vivo; procedure, shortened: as §1
[16] = MRT in Sprague-Dawley rat at 20 mg/kg, ip by HPLC analysis; type: ADME, organism-based; details: in vivo; procedure, shortened: as §1
[17] = AUC in Sprague-Dawley rat at 5 mg/kg, iv measured up to 48 hrs post administration by HPLC analysis; type: ADME, organism-based; set-up: dose 5 mg/kg, time < 48 hr, route intravenous; details: in vivo; procedure, shortened: as §1
[18] = AUC in Sprague-Dawley rat at 20 mg/kg, po measured up to 48 hrs post administration by HPLC analysis; type: ADME, organism-based; set-up: time < 48 hr, dose 20 mg/kg, route oral; details: in vivo; procedure, shortened: as §1
[19] = Half life in Sprague-Dawley rat at 20 mg/kg, po by HPLC analysis; type: ADME, organism-based; details: in vivo; procedure, shortened: as §1
[20] = Oral bioavailability in Sprague-Dawley rat at 20 mg/kg measured up to 48 hrs after administration by HPLC analysis; type: ADME, organism-based; details: in vivo; procedure, shortened: as §1
[21] = Clearance in Sprague-Dawley rat at 20 mg/kg, po by HPLC analysis; type: ADME, organism-based; details: in vivo; procedure, shortened: as §1
[22] = Clearance in Sprague-Dawley rat at 20 mg/kg, ip by HPLC analysis; type: ADME, organism-based; details: in vivo; procedure, shortened: as §1
[23] = MRT in Sprague-Dawley rat at 5 mg/kg, iv by HPLC analysis; type: ADME, organism-based; details: in vivo; procedure, shortened: as §1
[24] = Half life in Sprague-Dawley rat at 20 mg/kg, ip by HPLC analysis; type: ADME, organism-based; details: in vivo; procedure, shortened: as §1
[25] = MRT in Sprague-Dawley rat at 20 mg/kg, po by HPLC analysis; type: ADME, organism-based; details: in vivo; procedure, shortened: as §1
[26] = Clearance in Sprague-Dawley rat at 5 mg/kg, iv measured up to 48 hrs post administration by HPLC analysis; type: ADME, organism-based; details: in vivo; procedure, shortened: as §1
[27] = Half life in Sprague-Dawley rat at 5 mg/kg, iv by HPLC analysis; type: ADME, organism-based; details: in vivo; procedure, shortened: as §1
[28] = Drug uptake in human MCF7 cells at 1 uM after 10 mins by HPLC analysis; type: ADME, cell-based; details: mcf7, 10 min
Procedure, shortened: (§2)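 MCF7 cells were given 1 µM compound in medium with 10% FBS for 10 or 30 min. Cells and medium were extracted separately with chloroform/methanol (3:1, v/v) and analysed by HPLC. Mean ± SEM, n = 3.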

[29] = Drug uptake in human MCF7 cells at 1 uM after 30 mins by HPLC analysis; type: ADME, cell-based; details: mcf7, 0.5 h; procedure, shortened: as §2
[30] = system: Mus musculus; assay: Hypercalcemic effect in ICR mouse at 0.5 to 5 mg/kg/day, ip administered for 7 days measured on day 8 post-dose by MTB-based assay relative to control; type: ADME, organism-based; details: in vivo, 168 h
Procedure, shortened: (§3)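 Mice were dosed i.p. over a 7-day period and serum calcium was then measured. Each dose level was compared with a vehicle-treated control group (saline cited as the comparator). Data are mean ± SEM, n = 6 per group. Significance versus vehicle was reported at p < 0.05, 0.01 and 0.001.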

[31] = system: MCF7; assay: Antitumor activity against human MCF7 cells xenografted in BALB/c nude mouse assessed as tumor growth inhibition at 10 mg/kg, ip administered every other day; type: functional, organism-based
Procedure, shortened: (§4)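 MCF7 cells transplanted orthotopically into the breast of athymic nude mice. Dosing at 10 mg/kg i.p. in vehicle of polyoxyethylated castor oil/ethanol/saline 1:1:18, with vehicle and saline control groups. Body weight, tumor volume and serum calcium followed.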

[32] = system: Mus musculus; assay: Toxicity in BALB/c nude mouse xenografted with human MCF7 cells assessed as change in body weight at 10 mg/kg, ip administered every other day relative to control; type: organism-based; details: in vivo; procedure, shortened: as §4
[33] = system: MCF7; assay: Induction of apoptosis in human MCF7 cells xenografted in BALB/c nude mouse at 10 mg/kg, ip administered every other day by TUNEL assay; type: functional, organism-based
Procedure, shortened: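 Apoptosis in MCF7 orthotopic tumor sections from nude mice given 10 mg/kg i.p. was scored by TUNEL staining.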

[34] = system: Mus musculus; assay: Toxicity in BALB/c nude mouse xenografted with human MCF7 cells assessed increase in serum calcium levels at 10 mg/kg, ip administered every other day relative to control; type: organism-based; details: in vivo; procedure, shortened: as §4
[35] = system: Mus musculus; assay: Hypercalcemic effect in ICR mouse at 30 mg/kg/day, ip administered for 7 days measured on day 8 post-dose by MTB-based assay relative to control; type: ADME, organism-based; details: in vivo, 168 h; procedure, shortened: as §3
[36] = biological target: T2, Vitamin D3 receptor (Homo sapiens) (UniProt P11473); assay: Transactivation of human GAL4-fused VRD expressed in HEK293 cells co-transfected with human RXRalpha/VDRE after 24 hrs by dual luciferase reporter gene assay; type: cell-based
T2 sequence (whole entry): T1 sequence (P11473 whole entry)

[37] = system: HepG2; assay: Induction of cell cycle arrest in human HepG2 cells at 1 uM after 24 hrs by propidium iodide-staining based flow cytometry; type: functional

| Compound | Activity [1] | Activity [2] | Activity [3] | viability at 1 µM [4] | Activity [5] | Activity [6] | Activity [7] | IC50 [8] | IC50 [9] | IC50 [10] | IC50 [11] | IC50 [12] | IC50 [13] | Activity [30] | other results |
| --- | --- | --- | --- | --- | --- | --- | --- | --- | --- | --- | --- | --- | --- | --- | --- |
| Cc1cc(C2(c3ccc(OCC(=O)C(C)(C)C)c(C)c3)CCCCC2)ccc1OCC(=O)C(C)(C)C | 0.33% | 2.53% | 8.2% | 88.9% | 11.41% | 59.74% | 28.85% | – | – | – | – | – | – | – | – |
| CCOc1ccc(NC(=O)c2ccc(C(CC)(CC)c3ccc(OCCC(O)(CC)CC)c(C)c3)n2CC)cc1 | – | – | – | – | – | – | – | 4540 nM | > 50000 nM | > 50000 nM | > 50000 nM | > 50000 nM | > 50000 nM | – | – |
| CCn1c(C(=O)NC(C)CO)ccc1C(CC)(CC)c1ccc(OCC(O)C(C)(C)C)c(C)c1 (stereo unspecified) | 0.15% | 2.78% | 7.58% | 89.5% | 12.52% | 63.03% | 24.45% | 228 nM | – | 17400 nM | 2800 nM | 17400 nM | > 50000 nM | – | bioavailability [14]: 46.2%; AUC at 48 h [15]: 24800 ng·h/mL; MRT [16]: 8.15 h; AUC at 48 h [17]: 13400 ng·h/mL; AUC at 48 h [18]: 13500 ng·h/mL; half-life [19]: 6.89 h; bioavailability [20]: 25.2%; CL/F [21]: 25 mL/min; CL/F [22]: 13.5 mL/min; MRT [23]: 2.82 h; half-life [24]: 3.96 h; MRT [25]: 10.8 h; clearance [26]: 6.83 mL/min; half-life [27]: 2.44 h |
| CCN(CC)CCNC(=O)c1ccc(C(CC)(CC)c2ccc(OCCC(O)(CC)CC)c(C)c2)n1CC | 0.24% | 2.81% | 7.74% | 89.2% | 4.77% | 68.92% | 26.31% | 271 nM | 230 nM | 2290 nM | 550 nM | 3350 nM | 1630 nM | Non-Toxic | Drug uptake [28]: Active; Drug uptake [29]: Active; TGI [31]: Active; Activity [32]: Non-Toxic; Activity [33]: Active; Activity [34]: Non-Toxic; Activity [35]: Toxic |
| CCn1c(C(=O)N(C)CC(=O)O)ccc1C(CC)(CC)c1ccc(OCCC(O)(CC)CC)c(C)c1 | 0.17% | 3.66% | 8.42% | 87.8% | 10.57% | 61.76% | 27.68% | 873 nM | 5710 nM | 2150 nM | 79 nM | 2250 nM | 2740 nM | Non-Toxic | Activity [36]: Dose-dependent effect; Activity [37]: Active |
